Source: PubChem
This is a sample that favours compounds with a hit; in the whole collection about 2.2% have one here.
Tn6 DDE FP – disrupts Tn6 cyclic peptide binding to fibrin D-Dimer-E complex | P02675 | Fibrin DD(E) TRITC-Tn6 fluorescence polarization displacement | 370,000 tested, 0.21% active | inhibition, % at 8.3 µM;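 active = inhibition above a per-campaign cutoff: mean of compounds within control limits plus 3 SD, cut at about 15% in these data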;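 note: 0% = median of all compound wells on the plate and 100% = blocking peptide control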
MT1-MMP act inh – inhibitors of human MT1-MMP activation. P50281. HT1080 RFP-PRO-GFP cells, GFP/RFP ratio fluorescence, overnight; percent of plate control window, DMSO zero. GFP/RFP ratio change, % at 20 µM. 360,000 tested, 0.061% active. AID 651647;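 active = GFP/RFP ratio change of at least 30% with cell ATP level not reduced by more than half and red fluorescence within 50% of control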
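Material: RFP-PRO-GFP reporter HT1080 cells. Dosing: single-point 20 µM compound, 1% DMSO. Controls: DMSO and RFP-L50D-GFP cell wells. Timing: cells overnight before dosing, compound overnight, 37 °C, 5% CO2. Measure: GFP/RFP fluorescence ratio.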
Neddylation inh – blocks human cullin neddylation; P61081+Q13564; TR-FRET cullin neddylation, biochemical; calls only at 25 µM; 360,000 tested, 0.58% active; AID 651699; in the data active = inhibition above about 36%
Target sequence (P61081 whole entry, looked up): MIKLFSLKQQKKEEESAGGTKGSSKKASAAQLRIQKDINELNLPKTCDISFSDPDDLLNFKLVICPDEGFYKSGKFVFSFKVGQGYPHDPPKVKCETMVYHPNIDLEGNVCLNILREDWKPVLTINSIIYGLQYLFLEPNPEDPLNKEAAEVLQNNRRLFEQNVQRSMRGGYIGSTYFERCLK
Target sequence (Q13564 whole entry, looked up): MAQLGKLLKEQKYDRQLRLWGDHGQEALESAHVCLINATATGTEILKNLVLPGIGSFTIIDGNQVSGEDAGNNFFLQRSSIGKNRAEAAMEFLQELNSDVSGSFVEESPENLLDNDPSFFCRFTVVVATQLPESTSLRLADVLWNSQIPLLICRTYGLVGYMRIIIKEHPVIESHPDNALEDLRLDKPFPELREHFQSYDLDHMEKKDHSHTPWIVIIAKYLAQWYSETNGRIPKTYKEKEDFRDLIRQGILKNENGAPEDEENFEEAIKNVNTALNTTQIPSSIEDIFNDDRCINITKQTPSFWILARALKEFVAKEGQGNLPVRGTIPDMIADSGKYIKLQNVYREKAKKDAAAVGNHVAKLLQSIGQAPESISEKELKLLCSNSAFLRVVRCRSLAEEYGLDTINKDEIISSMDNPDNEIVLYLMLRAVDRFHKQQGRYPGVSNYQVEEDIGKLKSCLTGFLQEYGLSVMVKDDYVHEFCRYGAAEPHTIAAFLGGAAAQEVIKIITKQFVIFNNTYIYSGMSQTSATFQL
DDE Tn7 FP inh – disrupts Tn7 cyclic peptide binding to fibrin D-Dimer-E complex; FP displacement of FITC-Tn7 peptide from fibrin DD(E); 0% = median of compound wells per plate; 370,000 tested, 0.13% active; inhibition, % at 8.3 µM;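 active = inhibition above the mean of compounds falling within the control limits plus 3 SD of them, cut at about 14% in these data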;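 note: 0% = plate median of compound wells and 100% = 10 µM Aha-Tn7 peptide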
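Assay system: Fibrin-DD(E) protein isolated from polymerized human fibrin clots; read-out basis: percent inhibition; medium: Tris/NaCl/CaCl2 buffer, pH 7.8; signal: FP measurement; incubation: 10 min plus 3 h, room temperature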
KLK7 zymogen act – proKLK7 (human) activation, primary screen; activation, % at 7 µM; 370,000 tested, 0.9% active; purified proKLK7, EDANS-DABCYL substrate fluorescence; 100% is mature enzyme control, 0% vehicle; P49862;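 active = activation above the mean of all tested compounds plus 3 SD, computed per campaign excluding outliers beyond control limits, cut at about 13% in these data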
SKN-1 block – inhibitors of C. elegans SKN-1. C. elegans VP596 Pgst-4::GFP/RFP ratio, acrylamide-induced, 24 h. inhibition, % at 21.8 µM. 360,000 tested, 0.49% active. AID 624304;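 active = interference check ratio from 0.5 to 1.5 plus GFP to RFP signal ratio inhibition reaching or exceeding a fixed threshold, cut at about 30% in these data, passing the limit was not always enough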
KLK7 act conf – proKLK7 activation, confirmation; shares compounds with KLK7 zymogen act; purified proKLK7, EDANS-DABCYL substrate fluorescence; scaled: vehicle 0, mature enzyme 100; activation, % at 7 µM; 3,200 tested, 68% active;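 active = activation, as change over the incubation, above the mean of all tested compounds plus 3 SD, cut at about 13% in these data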
EDANS-DABCYL int – counter-screen for kallikrein-7 activators: EDANS-DABCYL optical interference; activation, % at 7 µM; EDANS-DABCYL substrate fluorescence interference, no enzyme, 4 h; solvent 0%, active enzyme control 100%; shares compounds with KLK7 zymogen act; 3,200 tested, 80% active;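 active = activation above the all-compound mean plus 3 SD, ignoring values outside control-based bounds, cut at about 4.8% in these data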;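 note: value is the 4 h activation minus the activation read at time zero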
EDANS interf – counter-screen for kallikrein-7 activators: EDANS-DABCYL interference, dose response; EDANS-DABCYL peptide fluorescence interference, no enzyme; AID 720493; EC50, µM; 250 tested, 20% active; shares compounds with KLK7 zymogen act;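 active = compounds that raise the fluorescence signal in this interference counterscreen, with EC50 at or below 10 µM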;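 note: intact quenched peptide substrate alone read at 355 nm excitation and 520 nm emission; signal is fluorescence gain from T0 to T4 after four hours at room temperature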
The depositor's hits bear a star; i = inactive; nt = no result given.

SMILES	Tn6 DDE FP	MT1-MMP act inh	Neddylation inh	DDE Tn7 FP inh	KLK7 zymogen act	SKN-1 block	KLK7 act conf	EDANS-DABCYL int	others
Cc1ccccc1NC1=NC(=S)N(c2ccccc2)C12CCCCC2	1.5	-4.7	i	-1.9	0.4	4.8	nt	nt
COc1cc(/C=N/NC(=O)C(=O)NCc2ccco2)ccc1O	-5.1	2.7	i	2.7	-0.1	10.2	nt	nt
Cc1ccccc1NC(=S)N(C)C1(c2ccccc2Cl)CCCCC1=O (stereo not drawn)	5.0	-7.6	i	-4.1	0.1	13.5	nt	nt
CCN(CC)Cc1c(O)c(Cl)cc2c(C)cc(=O)oc12	6.0	-0.7	nt	-3.6	53.1*	19.6	72.9*	66.3*
CCOC(=O)c1oc2ccccc2c1COC(=O)CNC(=O)c1ccccc1	1.6	-1.1	i	2.1	0.4	5.6	nt	nt
c1ccc(CNc2nc(Oc3ccncc3)c3sccc3n2)cc1	5.2	12.0	nt	-4.8	15.2*	9.8	10.3	4.9*
O=C(N/N=C/c1c[nH]c2ccccc12)c1[nH]c2ccc(Br)cc2c1-c1ccccc1	-18.4	9.7	nt	-7.9	83.5*	9.7	-52.2	-39.1
C[C@@H]1ON(C)[C@H]2C[C@H]3c4[nH]c5ccccc5c4CCN3C(=O)[C@@H]12	4.2	-1.7	nt	-11.3	14.7*	9.9	2.6	2.3
CCN(CC)Cc1c(O)c(Cl)cc2c(C)c(C)c(=O)oc12	11.8	3.7	nt	3.6	57.9*	-9.7	66.0*	82.9*
Cc1ccc2[nH]c(C)cc(=S)c2c1	-4.2	-2.0	i	-0.6	0.3	-10.4	nt	nt
COc1ccc(CNC(=O)CSc2nc3ccc(C)cc3[nH]2)cc1	-6.3	1.0	i	-7.5	0.2	7.2	nt	nt
O=C(COC(=O)c1cc(Br)ccc1O)NNC(=O)c1cccs1	0.1	1.9	i	2.4	25.1*	1.6	20.7*	23.6*
O=C(O)C(O)(c1ccccc1)C(O)c1ccccc1 (stereo not drawn)	-3.9	-2.3	i	-0.9	-0.3	4.9	nt	nt
COC(=O)/C(=C\C=C\c1ccccc1)NC(=O)c1ccccc1	7.3	-3.4	i	-4.0	-0.2	0.6	nt	nt
Cc1cc(NC(=O)COC(=O)COc2ccc(Cl)c(C)c2)no1	-8.7	-2.2	i	2.6	0.8	-16.6	nt	nt
COc1ccc(/C=N/Nc2snc(SC)c2C#N)cc1OC	-10.2	-5.8	i	-3.5	16.2*	9.4	-13.6	-10.2
CS(=O)(=O)N(CC(=O)N1CCOCC1)Cc1ccc(Cl)cc1	-5.4	2.0	i	-5.6	-0.5	-0.9	nt	nt
Cc1ccc(Nc2nc(Oc3ccc(=O)[nH]n3)nc(N(C)C)n2)cc1	-13.6	4.3	i	-2.2	0.3	-1.4	nt	nt
CCOC(=O)c1cc2c(=O)n3cccc(C)c3nc2n(CC(C)C)c1=NC(=O)c1ccco1	-2.6	1.5	nt	3.1	74.1*	-3.6	5.7	5.7*
O=C(Nc1ccc2c(c1)[nH]c(=O)c1ccccc12)C(F)(F)F	3.6	5.6	i	-5.2	211.4*	5.2	163.3*	153.4*
OC(CN1CCN(C(c2ccccc2)c2ccccc2)CC1)c1ccc(Br)cc1 (stereo not drawn)	-2.5	-5.2	i	1.8	0.5	11.6	nt	nt
COc1cc(NC(=O)CN2C(=O)CN(C)C2=O)c(C)cc1[N+](=O)[O-]	2.2	4.2	i	1.2	0.0	-1.6	nt	nt
CCCCCn1c(=NC(C)=O)c(C#N)cc2c(=O)n3ccccc3nc21	1.5	-4.8	nt	-1.1	6.2	19.0	nt	nt
O=C(O)CN(c1ccccn1)S(=O)(=O)c1ccc(Cl)cc1	-1.2	-12.7	i	-0.4	-0.4	-3.5	nt	nt
CCCCn1c(SCC(=O)Nc2cc(C)on2)nnc1-c1cccnc1	-3.1	-5.4	i	-5.6	-0.1	4.3	nt	nt
SMILES	Tn6 DDE FP	MT1-MMP act inh	Neddylation inh	DDE Tn7 FP inh	KLK7 zymogen act	SKN-1 block	KLK7 act conf	EDANS-DABCYL int	others
Cc1ccc(NC(=O)CN2C(=O)N/C(=C/c3ccccc3OCc3cccc(C(=O)O)c3)C2=O)cc1	3.3	0.6	i	-5.5	-0.1	-2.8	nt	nt
COc1ccc2nc(-c3ccccc3)[nH]c2c1	-2.3	5.0	nt	5.7	3.3	6.6	nt	nt
O=c1[nH]cnc2c1c(-c1ccccc1)cn2-c1ccc(Br)cc1	7.4	-4.3	i	2.0	0.0	5.1	nt	nt
CCN1CCSc2ccc(C(=O)NCc3cccc(F)c3)cc21	3.8	-1.3	nt	-3.0	15.7*	8.0	-56.0	-36.2
CCC(NC(=O)OC(C)(C)C)C(=O)Oc1ccc2c3c(c(=O)oc2c1)CCC3 (stereo not drawn)	-3.5	-4.3	nt	11.9	106.9*	-10.6	664.0*	670.5*
CCCc1c(C(=O)N/N=C/c2ccc(OCc3ccccc3)c(OC)c2)nnn1-c1nonc1N	2.7	-0.6	i	-3.8	0.0	15.5	nt	nt
Cc1ccc(-c2nc3ccccn3c2Nc2ccccc2)o1	7.5	10.2	nt	-2.4	28.4*	14.2	63.2*	67.9*
CN1CCC[C@H]1CCNc1ccc2c(=O)c3ccccc3n(C)c2c1	-9.9	-2.4	nt	-9.2	48.9*	7.1	84.0*	80.0*
CN1CCc2c(sc3c2C(=O)NC(c2ccc4c(c2)OCO4)N3)C1 (stereo not drawn)	-0.2	-10.6	i	-1.6	0.0	-14.2	nt	nt
C=CC[C@@H](CC(=O)N(CCO)Cc1ccccc1)C(=O)N[C@@H](COC(=O)[C@@H](CC=C)Cc1ccc(F)cc1)Cc1ccccc1	0.2	-27.0	i	-10.6	0.1	4.5	nt	nt
COc1ccccc1-c1c(C)oc2c(CN3CCN(C)CC3)c(O)ccc2c1=O	-3.1	0.3	nt	8.3	62.2*	-11.8	59.7*	74.3*
O=C(Nc1cccc2c1[nH]c1ccccc12)C(F)(F)F	5.3	-1.4	i	-3.3	21.1*	1.3	16.4*	12.3*	EDANS interf=i
COc1cc2c(cc1OC)CN(CC(=O)Nc1ccc(S(=O)(=O)N(C)C)cc1)CC2	6.1	-0.2	i	-2.4	2.0	-5.6	nt	nt
Nc1c(C(=O)NC2CC2)sc2nc3c(c(-c4ccco4)c12)CC/C3=C/c1ccco1	nt	-1.3	i	nt	nt	10.1	nt	nt
COCC(=O)Nc1nc(-c2ccc([N+](=O)[O-])cc2)cs1	-0.7	3.4	i	-0.1	109.2*	14.9	-2.1	-2.0
Cc1oc2c(C)c3oc(=O)c(CCC(=O)NCCCCCC(=O)O)c(C)c3cc2c1C	-7.7	8.1	nt	0.1	20.6*	0.6	13.9*	9.3*	EDANS interf=>69.5
